This note sets out measurements from ChEMBL document CHEMBL1155362, “Synthesis, characterization and derivatization of some novel types of mono- and bis-imidazolidineiminothiones and imidazolidineiminodithiones with antitumor, antiviral, antibacterial and antifungal activities--part I” (Eur J Med Chem, 2009).

Structures are written as SMILES. In brackets after ≈: the same amount, converted by molar mass. Activity calls are given as the source filed them. The calls are words filed in the database; no cut-off is given here.

Experiment [1] is described as follows: Antitumor activity against mouse EAC cells assessed as inhibition of cell viability at 100 ug/ml after 2 hrs by trypan blue exclusion assay. It counts as functional. The conditions noted are these: Ehrlich. The method in brief: (§1)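 EAC cells aspirated from ascitic fluid of inoculated mice and diluted in saline; 0.1 mL cell suspension, 0.8 mL RPMI 1640 and 0.1 mL compound (25, 50 or 100) incubated 2 h at 37 °C; non-viable cells counted by trypan blue exclusion; % non-viable = dead/total × 100.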

Experiment [2] can be described thus: Antitumor activity against mouse EAC cells assessed as inhibition of cell viability at 50 ug/ml after 2 hrs by trypan blue exclusion assay. It is filed as functional. Particulars: Ehrlich. The procedure, abridged:
as §1

Experiment [3] in a line: Antitumor activity against mouse EAC cells assessed as inhibition of cell viability at 25 ug/ml after 2 hrs by trypan blue exclusion assay. It counts as functional. Particulars: Ehrlich. The method in brief: as §1
The subject of the next experiment is HepG2. As to the kind of experiment: Cytotoxicity against human HepG2 cells assessed as surviving fraction after 48 hrs by SRB assay. It is filed as functional, cell-based. The procedure, abridged: (§2)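 Cells seeded at 10⁴ cells/well and left 24 h to attach, then exposed to […] in triplicate wells per dose. Incubation 48 h, 37 °C, 5% CO₂. Cells fixed and stained with sulforhodamine B, excess dye removed with acetic acid, bound dye taken up in Tris EDTA and read on an ELISA reader. Surviving fraction plotted against concentration.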

The test system of another experiment is MCF7. Briefly: Cytotoxicity against human MCF7 cells assessed as surviving fraction after 48 hrs by SRB assay. It counts as functional, cell-based. The method in brief: as §2
The test system of the next experiment is HeLa. Briefly: Cytotoxicity against human HeLa cells assessed as surviving fraction after 48 hrs by SRB assay. It is filed as functional, cell-based. The procedure, abridged: as §2
(The SRB assay estimates cell density from bound dye.)

For experiment [4], the system named is Pseudomonas aeruginosa. Briefly: Antibacterial activity against Pseudomonas aeruginosa NCIB 9016 at 5 mg/ml by agar disk diffusion assay. It is filed as functional. Particulars: Pseudomonas aeruginosa, NCIB 9016; read-out: DIZ. On the technique in general: A growth-free zone around the sample is the usual read-out of agar diffusion tests.
Experiment [5] deals with Candida albicans. Briefly: Antifungal activity against Candida albicans IMRU 3669 at 5 mg/ml by agar disk diffusion assay. It is filed as functional. Particulars: Candida albicans, IMRU 3669; read-out: DIZ. The procedure, abridged: (§3)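 Fungi maintained on Czapek's Dox agar; agar well diffusion with 1 cm wells and […] of each concentration (1, 2.5, 5 mg/mL) in DMF; inhibition zone diameter measured.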

The subject of the next experiment is Escherichia coli. Briefly: Antibacterial activity against Escherichia coli NCTC 10416 at 5 mg/ml by agar disk diffusion assay. It counts as functional. The conditions noted are these: read-out: DIZ.
The subject of a further experiment is Salmonella typhi. Briefly: Antibacterial activity against Salmonella typhi NCIMB 9331 at 5 mg/ml by agar disk diffusion assay. Particulars: Salmonella enterica, read-out: DIZ. It counts as functional, Salmonella enterica subsp. enterica serovar Typhi.
The subject of experiment [6] is Bacillus subtilis. As to the kind of experiment: Antibacterial activity against Bacillus subtilis NCTC 1040 at 5 mg/ml by agar disk diffusion assay. It is filed as functional. The conditions noted are these: read-out: DIZ.
A further experiment has as its system Staphylococcus aureus. As to the kind of experiment: Antibacterial activity against Staphylococcus aureus NCTC 7447 at 5 mg/ml by agar disk diffusion assay. It is filed as functional. Particulars: read-out: DIZ.
The test system of experiment [7] is Bacillus subtilis. As to the kind of experiment: Antibacterial activity against Bacillus subtilis NCIB 3610 at 5 mg/ml by agar disk diffusion assay. It counts as functional.
Experiment [8] relates to Candida albicans. Briefly: Antifungal activity against Candida albicans IMRU 3669 at 2.5 mg/ml by agar disk diffusion assay. It is filed as functional. Particulars: read-out: DIZ. The method in brief: as §3
The test system of the next experiment is Aspergillus niger. As to the kind of experiment: Antifungal activity against Aspergillus niger Ferm-BAM C-21 at 5 mg/ml by agar disk diffusion assay. It is filed as functional. The conditions noted are these: read-out: DIZ. The procedure, abridged: as §3
Experiment [9] concerns Pseudomonas aeruginosa. As to the kind of experiment: Antibacterial activity against Pseudomonas aeruginosa NCIB 9016 at 1 mg/ml by agar disk diffusion assay. It counts as functional.
Experiment [10] has as its system Pseudomonas aeruginosa. Briefly: Antibacterial activity against Pseudomonas aeruginosa NCIB 9016 at 2.5 mg/ml by agar disk diffusion assay. It counts as functional.
For experiment [11], the system named is Bacillus subtilis. As to the kind of experiment: Antibacterial activity against Bacillus subtilis NCIB 3610 at 1 mg/ml by agar disk diffusion assay. It counts as functional.
The test system of experiment [12] is Bacillus subtilis. As to the kind of experiment: Antibacterial activity against Bacillus subtilis NCIB 3610 at 2.5 mg/ml by agar disk diffusion assay. It is filed as functional.
The next experiment concerns Hepatovirus A. Briefly: Antiviral activity against Hepatitis A virus infected african green monkey Vero cells at 10^-4 dilution of 5 mg/ml by plaque formation assay. It is filed as functional. The procedure, abridged: (§4)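 Compound dilutions prepared from a 5 mg/mL DMSO stock, using the maximum non-toxic dilution for Vero cells over 3 days; 0.1 mL virus (10³) mixed with 0.1 mL compound for 1 h at room temperature; mixture inoculated onto washed Vero monolayers in 12-well plates and adsorbed at 37 °C; 2× MEM/agarose overlay applied; read-out % reduction in plaque count versus untreated virus control.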

For another experiment, the system named is Human alphaherpesvirus 1. Briefly: Antiviral activity against HSV1 infected african green monkey Vero cells at 10^-4 dilution of 5 mg/ml by plaque formation assay. It is filed as functional. The method in brief:
as §4

The subject of the next experiment is Coxsackievirus B4. Briefly: Antiviral activity against Coxsackievirus B4 infected african green monkey Vero cells at 10^-4 dilution of 5 mg/ml by plaque formation assay. It counts as functional, organism-based. The procedure, abridged:
as §4

Another experiment relates to U-251. Briefly: Cytotoxicity against human U251 cells assessed as surviving fraction after 48 hrs by SRB assay. It counts as functional, cell-based. The conditions noted are these: u-251. The procedure, abridged: as §2
A further experiment deals with HCT-116. As to the kind of experiment: Cytotoxicity against human HCT116 cells assessed as surviving fraction after 48 hrs by SRB assay. It counts as functional, cell-based. Particulars: hct-116. The method in brief: as §2
[13] abbreviates: Bacillus subtilis, NCIB 3610, read-out: DIZ.
Where [14] appears, read: Pseudomonas aeruginosa, NCIB 9016, read-out: DIZ.

As to `O=C1N(c2ccc(Cl)cc2)CC(=S)N1c1ccc(Cl)cc1`, the inhibition (usually the share of the control response that was lost under treatment) at 100 µg/mL in experiment [1] is 100%. For the same compound, the inhibition at 50 µg/mL in experiment [2] was 100%. Also, the inhibition at 25 µg/mL in experiment [3] worked out at 90%. Moreover, the half-inhibitory concentration (IC50) (in general, the concentration that inhibits the measured activity by half) is “Not Active” in the experiment on HepG2 (hepg2); 9.36 µg/mL (≈ 27.8 µM) in the experiment with MCF7 (Homo sapiens, MCF7, 48 h, read-out: IC50); “Not Active” with HeLa (hela).
For `N#CC(=S)Nc1ccc(Cl)c(Cl)c1`, in the experiment on Pseudomonas aeruginosa [4], the zone of inhibition at 5000 µg/mL is 19 mm.
Regarding `N=C1C(=S)N(c2ccc(Br)cc2)C(=O)N1c1cc(Cl)c(Cl)cc1Cl`, the zone of inhibition at 5000 µg/mL is 14 mm with Candida albicans [5]; 16 mm with Escherichia coli; 18 mm in the experiment on Salmonella typhi; 16 mm in the experiment on Bacillus subtilis [6]; 16.5 mm in the experiment on Staphylococcus aureus.
Take `N=C1C(=S)N(c2ccc(Cl)cc2)C(=O)N1c1cccc2ccccc12`: the zone of inhibition at 5000 µg/mL in the experiment on Bacillus subtilis [7] (setting [13]) stood at 19 mm; in the experiment with Candida albicans [5] it was 14 mm; with Aspergillus niger, 12 mm; with Pseudomonas aeruginosa [4], 18 mm. The zone of inhibition at 2500 µg/mL is 12 mm in the experiment with Candida albicans [8], 16 mm in the experiment on Pseudomonas aeruginosa [10] (setting [14]) and 18 mm in the experiment with Bacillus subtilis [12] (setting [13]). Moreover, the zone of inhibition at 1000 µg/mL in the experiment with Pseudomonas aeruginosa [9] (setting [14]) was 15 mm; with Bacillus subtilis [11] (setting [13]) it was 17 mm.
As for `CCN(CC)CC.N#CC(=S)Nc1ccc(Cl)c(Cl)c1`, the “diameter of the inhibition zone (DIZ)” value in the experiment on Bacillus subtilis [7] is 17 mm; in the experiment with Pseudomonas aeruginosa [9], 13 mm; with Pseudomonas aeruginosa [10], 16 mm; with Bacillus subtilis [11] it was 15 mm; in the experiment with Bacillus subtilis [12] it was 16 mm.
In the case of `N=C1C(=S)N(c2ccc(Br)cc2)C(=O)N1c1ccc2c(c1)Cc1ccccc1-2`, the zone of inhibition at 5000 µg/mL in the experiment on Candida albicans [5] turned out to be 13 mm; with Escherichia coli, 14 mm; in the experiment on Salmonella typhi, 16 mm; in the experiment on Bacillus subtilis [6] it was 13 mm. Also, the outcome in the experiment with Hepatovirus A, in the experiment on Human alphaherpesvirus 1 and with Coxsackievirus B4 was inactive.
In the case of `O=c1n(-c2ccc(Cl)cc2)c2nc3ccccc3nc2n1-c1ccc(Cl)c(Cl)c1`, the inhibition at 100 µg/mL in experiment [1] stood at 95%. Also, the inhibition at 50 µg/mL in experiment [2] amounted to 70%. In [3], the inhibition at 25 µg/mL was 30%. Moreover, the IC50 entry is “Not Active” in the experiment on U-251; 7.11 µg/mL (≈ 16.1 µM) in the experiment with HepG2 (Homo sapiens, HepG2, 48 h, read-out: IC50); “Not Active” in the experiment with MCF7 (mcf7); 7.38 µg/mL (≈ 16.7 µM) in the experiment with HeLa (Homo sapiens, HeLa, 48 h, read-out: IC50); “Not Active” with HCT-116.
